In ChEMBL document CHEMBL1131242, “6beta-Acetoxynortropane: a potent muscarinic agonist with apparent selectivity toward M2-receptors” (J Med Chem, 1998):
Where a chain is given by its changes, count along the chain named.

Experiments:
[1] = target: T1, Neuronal acetylcholine receptor; alpha4/beta2 (Rattus norvegicus, UniProt P09483+P12390); assay: Inhibition of binding of [3H]nicotine to Nicotinic acetylcholine receptor alpha4-beta2 in rat cerebral cortical membranes at 100 uM concentration; format: cell membranes, Membrane
T1 sequence (P09483 whole entry): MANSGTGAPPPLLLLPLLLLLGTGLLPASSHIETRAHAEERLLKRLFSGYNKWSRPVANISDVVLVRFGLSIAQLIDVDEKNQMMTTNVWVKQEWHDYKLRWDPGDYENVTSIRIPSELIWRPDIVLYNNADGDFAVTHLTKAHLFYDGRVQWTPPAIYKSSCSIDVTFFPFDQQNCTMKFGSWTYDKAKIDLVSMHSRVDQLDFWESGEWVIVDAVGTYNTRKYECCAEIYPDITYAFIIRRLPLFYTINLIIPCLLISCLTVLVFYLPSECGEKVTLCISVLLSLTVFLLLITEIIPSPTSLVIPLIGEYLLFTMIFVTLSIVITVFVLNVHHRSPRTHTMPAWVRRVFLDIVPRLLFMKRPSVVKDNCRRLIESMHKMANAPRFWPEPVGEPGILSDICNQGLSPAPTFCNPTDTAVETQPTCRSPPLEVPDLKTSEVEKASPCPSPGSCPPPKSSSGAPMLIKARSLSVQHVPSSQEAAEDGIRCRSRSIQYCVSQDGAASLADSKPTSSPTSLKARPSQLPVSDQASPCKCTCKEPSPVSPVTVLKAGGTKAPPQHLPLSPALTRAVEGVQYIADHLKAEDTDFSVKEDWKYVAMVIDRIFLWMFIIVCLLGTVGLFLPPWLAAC
T1 sequence (P12390 whole entry): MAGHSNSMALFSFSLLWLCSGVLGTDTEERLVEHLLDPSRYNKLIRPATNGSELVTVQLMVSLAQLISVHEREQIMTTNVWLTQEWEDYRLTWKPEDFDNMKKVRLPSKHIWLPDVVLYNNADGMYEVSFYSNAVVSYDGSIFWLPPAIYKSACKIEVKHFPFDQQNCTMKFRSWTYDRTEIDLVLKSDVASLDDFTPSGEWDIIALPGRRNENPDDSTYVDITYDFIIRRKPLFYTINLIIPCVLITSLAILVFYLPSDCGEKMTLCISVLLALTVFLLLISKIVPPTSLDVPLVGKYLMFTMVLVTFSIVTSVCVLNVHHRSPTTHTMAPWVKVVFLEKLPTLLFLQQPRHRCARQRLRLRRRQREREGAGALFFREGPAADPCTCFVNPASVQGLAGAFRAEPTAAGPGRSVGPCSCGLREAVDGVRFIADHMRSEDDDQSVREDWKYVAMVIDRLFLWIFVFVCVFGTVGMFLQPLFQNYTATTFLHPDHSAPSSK
How it was run: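 [3H]nicotine (0.2 nM) binding to rat cortical membranes, with 200 µM diisopropyl fluorophosphate, 120 min at 0–4 °C, triplicate. Nonspecific binding with 1 µM nicotine. Percent inhibition at 100 µM test agent; mean ± SEM, n = 4.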

[2] = target: T1, Neuronal acetylcholine receptor; alpha4/beta2; assay: The compound was evaluated for percentage inhibition of binding of [3H]- nicotine to Nicotinic acetylcholine receptor alpha4-beta2 in Rat Cerebral Cortical Membranes; format: protein-complex assay
How it was run: (§1)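 Rat cerebral cortex membranes with 0.2 nM [3H]nicotine in HEPES binding buffer pH 7.4 containing 200 µM diisopropyl fluorophosphate. Incubation was 120 min at 0–4 °C, in triplicate. Nonspecific binding used 1 µM nicotine. Samples were filtered through polyethylenimine-soaked GF/B filters and counted.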

[3] = target: T2, Muscarinic acetylcholine receptor M1 (Rattus norvegicus) (UniProt P08482); assay: (§2) Percentage inhibition of binding of [3H]quinuclidinyl benzilate to muscarinic receptors in membranes of CHO cells transfected with Muscarinic acetylcholine receptor M1; format: cell membranes; conditions: concentration not given here
T2 sequence (whole entry): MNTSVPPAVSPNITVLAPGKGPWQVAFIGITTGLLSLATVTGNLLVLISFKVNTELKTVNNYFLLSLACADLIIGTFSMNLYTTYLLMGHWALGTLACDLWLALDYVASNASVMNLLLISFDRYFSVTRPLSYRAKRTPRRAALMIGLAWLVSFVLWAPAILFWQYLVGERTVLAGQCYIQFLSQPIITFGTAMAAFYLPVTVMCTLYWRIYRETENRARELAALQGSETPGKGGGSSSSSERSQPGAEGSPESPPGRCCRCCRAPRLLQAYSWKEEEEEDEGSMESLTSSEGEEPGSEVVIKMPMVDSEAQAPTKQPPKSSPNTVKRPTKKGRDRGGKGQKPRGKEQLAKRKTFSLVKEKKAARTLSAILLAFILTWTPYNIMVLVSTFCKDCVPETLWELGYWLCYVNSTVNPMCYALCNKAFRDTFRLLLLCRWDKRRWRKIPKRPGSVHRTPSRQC
How it was run: (§3)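 Membranes from CHO cells expressing human M1–M4 receptors in 25 mM sodium phosphate pH 7.4 with 5 mM MgCl2, 30 min at 37 °C, triplicate. [3H]quinuclidinyl benzilate was 0.2 nM for M1 and M3 and 0.1 nM for M2 and M4. Nonspecific binding used 10 µM atropine for M1 and 1 µM for the others.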

[4] = target: T3, Muscarinic acetylcholine receptor M3 (Homo sapiens, UniProt P20309); assay: Inhibition of binding of [3H]quinuclidinyl benzilate to human Muscarinic acetylcholine receptor M3 in membranes of transfected CHO cells at 100 uM concentration; conditions: Membrane
Target sequence in this assay (P20309 whole entry, looked up): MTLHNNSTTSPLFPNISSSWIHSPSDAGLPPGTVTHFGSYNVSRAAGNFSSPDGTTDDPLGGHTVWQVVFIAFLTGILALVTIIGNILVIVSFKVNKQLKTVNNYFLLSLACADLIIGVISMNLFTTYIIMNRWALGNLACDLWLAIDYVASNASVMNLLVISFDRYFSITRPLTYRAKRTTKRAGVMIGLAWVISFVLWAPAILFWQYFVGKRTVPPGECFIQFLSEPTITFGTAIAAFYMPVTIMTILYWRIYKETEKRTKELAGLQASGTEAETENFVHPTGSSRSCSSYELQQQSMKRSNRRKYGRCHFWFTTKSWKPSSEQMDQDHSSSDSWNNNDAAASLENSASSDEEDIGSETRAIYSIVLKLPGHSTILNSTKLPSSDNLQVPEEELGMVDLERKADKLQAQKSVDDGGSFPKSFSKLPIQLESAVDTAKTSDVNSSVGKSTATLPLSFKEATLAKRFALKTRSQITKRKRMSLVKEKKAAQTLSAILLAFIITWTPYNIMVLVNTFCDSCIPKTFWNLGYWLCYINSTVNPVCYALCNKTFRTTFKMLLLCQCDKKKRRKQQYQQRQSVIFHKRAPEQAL

[5] = target: T4, Muscarinic acetylcholine receptor M1 (Rattus norvegicus, UniProt P08482); assay: Inhibition of binding of [3H]oxotremorine M to Muscarinic acetylcholine receptor M1 in rat cerebral cortical membranes; format: cell membranes, Membrane
T4 sequence (P08482 whole entry): T2 sequence (whole entry)
How it was run: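 Agonist radioligand assay: rat cortical membranes with 2 nM [3H]oxotremorine M in 25 mM sodium phosphate pH 7.4 with 5 mM MgCl2, 2 h at 25 °C, in triplicate. Nonspecific binding used 5 µM atropine. Filtration followed by scintillation counting.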

[6] = target: T5, Muscarinic acetylcholine receptor M4 (Rattus norvegicus) (UniProt P08485); assay: (§4) Inhibition of binding of [3H]quinuclidinyl benzilate to muscarinic receptors in membranes of CHO cells transfected with Muscarinic acetylcholine receptor M4; format: cell membranes; conditions: concentration not given here; how it was run: as §3
T5 sequence (whole entry): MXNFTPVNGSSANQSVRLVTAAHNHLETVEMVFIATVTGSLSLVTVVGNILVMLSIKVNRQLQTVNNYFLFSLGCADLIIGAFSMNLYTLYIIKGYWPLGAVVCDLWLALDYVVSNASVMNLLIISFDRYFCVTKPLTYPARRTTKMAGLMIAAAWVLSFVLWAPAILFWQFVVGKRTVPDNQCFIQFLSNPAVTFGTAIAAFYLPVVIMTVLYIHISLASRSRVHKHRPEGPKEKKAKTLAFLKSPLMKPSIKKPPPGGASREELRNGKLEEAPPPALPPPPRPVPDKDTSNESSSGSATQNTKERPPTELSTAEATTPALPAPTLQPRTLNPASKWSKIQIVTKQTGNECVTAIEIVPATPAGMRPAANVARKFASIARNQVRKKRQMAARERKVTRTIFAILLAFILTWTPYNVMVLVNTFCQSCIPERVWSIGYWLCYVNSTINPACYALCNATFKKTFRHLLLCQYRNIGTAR

[7] = target: Muscarinic acetylcholine receptor M1 (Homo sapiens) (UniProt P11229); assay: Inhibition of binding of [3H]quinuclidinyl benzilate to human Muscarinic acetylcholine receptor M1 in membranes of transfected CHO cells at 300 uM concentration; conditions: Membrane
Target sequence in this assay (P11229 whole entry, looked up): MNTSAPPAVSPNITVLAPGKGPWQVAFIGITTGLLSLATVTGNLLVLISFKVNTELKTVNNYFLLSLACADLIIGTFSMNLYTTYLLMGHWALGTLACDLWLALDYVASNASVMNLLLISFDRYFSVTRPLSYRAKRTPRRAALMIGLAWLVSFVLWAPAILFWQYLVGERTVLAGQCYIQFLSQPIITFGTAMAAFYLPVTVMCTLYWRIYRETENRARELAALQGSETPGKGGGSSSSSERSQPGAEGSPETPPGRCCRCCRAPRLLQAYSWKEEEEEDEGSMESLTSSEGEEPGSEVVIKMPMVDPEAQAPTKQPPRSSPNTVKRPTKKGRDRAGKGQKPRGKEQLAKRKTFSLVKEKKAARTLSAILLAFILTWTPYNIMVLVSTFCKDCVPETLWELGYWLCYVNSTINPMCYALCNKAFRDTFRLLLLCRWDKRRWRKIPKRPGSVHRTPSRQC

[8] = target: T6, Muscarinic acetylcholine receptor M2 (Rattus norvegicus, UniProt P10980); assay: (§5) Inhibition of binding of [3H]quinuclidinyl benzilate to muscarinic receptors in membranes of CHO cells transfected with Muscarinic acetylcholine receptor M2; format: cell membranes; how it was run: as §3
T6 sequence (P10980 whole entry): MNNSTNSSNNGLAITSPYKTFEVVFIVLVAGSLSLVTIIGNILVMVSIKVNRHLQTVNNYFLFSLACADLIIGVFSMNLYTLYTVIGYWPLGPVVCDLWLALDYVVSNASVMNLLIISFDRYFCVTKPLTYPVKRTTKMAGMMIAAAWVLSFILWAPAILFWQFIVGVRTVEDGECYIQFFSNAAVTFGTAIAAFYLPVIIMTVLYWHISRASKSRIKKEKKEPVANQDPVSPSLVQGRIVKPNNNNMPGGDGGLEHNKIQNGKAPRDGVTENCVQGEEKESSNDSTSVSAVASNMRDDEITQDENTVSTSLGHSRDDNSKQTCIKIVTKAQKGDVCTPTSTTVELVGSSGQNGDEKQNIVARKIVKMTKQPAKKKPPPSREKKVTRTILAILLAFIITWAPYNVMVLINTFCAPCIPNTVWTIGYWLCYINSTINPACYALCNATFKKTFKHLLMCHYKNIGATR

[9] = target: T5, Muscarinic acetylcholine receptor M4 (Rattus norvegicus); assay: Inhibition of binding of [3H]quinuclidinyl benzilate to Muscarinic acetylcholine receptor M4 […] at 300 uM concentration; format: cell membranes; conditions: Membrane
[10] = target: T1, Neuronal acetylcholine receptor; alpha4/beta2; assay: Inhibition of binding of [3H]nicotine to Nicotinic acetylcholine receptor alpha4-beta2 in rat cerebral cortical membranes; format: cell membranes, Membrane; how it was run: as §1
[11] = target: T4, Muscarinic acetylcholine receptor M1; assay: Affinity versus [3H]oxotremorine M (agonist) binding to Muscarinic acetylcholine receptor M1 in Rat Cerebral Cortical Membranes, (Kd=[…])
[12] = target: Muscarinic acetylcholine receptor M3 (Rattus norvegicus) (UniProt P08483); assay: Percentage inhibition of binding of [3H]quinuclidinyl benzilate to muscarinic receptors in membranes of CHO cells transfected with Muscarinic acetylcholine receptor M3; format: cell membranes; conditions: concentration not given here
Sequence of Muscarinic acetylcholine receptor M3 (Rattus norvegicus) (P08483 whole entry, looked up): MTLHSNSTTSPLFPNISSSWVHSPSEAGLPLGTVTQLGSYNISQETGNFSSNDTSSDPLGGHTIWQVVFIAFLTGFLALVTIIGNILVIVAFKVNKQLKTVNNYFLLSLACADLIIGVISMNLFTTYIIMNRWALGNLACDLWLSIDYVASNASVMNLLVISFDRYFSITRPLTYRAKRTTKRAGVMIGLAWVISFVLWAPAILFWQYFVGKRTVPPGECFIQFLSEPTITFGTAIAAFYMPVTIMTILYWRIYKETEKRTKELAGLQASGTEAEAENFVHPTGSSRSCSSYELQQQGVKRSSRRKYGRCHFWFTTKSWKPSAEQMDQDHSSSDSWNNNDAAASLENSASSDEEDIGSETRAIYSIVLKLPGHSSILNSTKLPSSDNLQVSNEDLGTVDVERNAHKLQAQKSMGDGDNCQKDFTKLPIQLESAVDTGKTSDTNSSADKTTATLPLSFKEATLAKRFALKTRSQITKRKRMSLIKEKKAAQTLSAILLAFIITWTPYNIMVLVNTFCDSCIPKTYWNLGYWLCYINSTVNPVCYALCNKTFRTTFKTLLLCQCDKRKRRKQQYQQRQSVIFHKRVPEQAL

[13] = target: Muscarinic acetylcholine receptor M2 (Homo sapiens) (UniProt P08172); assay: Inhibition of binding of [3H]quinuclidinyl benzilate to Muscarinic acetylcholine receptor M2 in membranes of transfected CHO cells
[14] = target: Muscarinic acetylcholine receptor M4 (Homo sapiens) (UniProt P08173); assay: Inhibitory activity against [3H]-cyclic AMP accumulation in CHO transfected cells mediated by Muscarinic acetylcholine receptor M4
[15] = target: T7, Muscarinic acetylcholine receptor M4 (Homo sapiens) (UniProt P08173); assay: Inhibition of binding of [3H]quinuclidinyl benzilate to muscarinic receptors in membranes of CHO cells transfected with Muscarinic acetylcholine receptor M4
T7 sequence (whole entry): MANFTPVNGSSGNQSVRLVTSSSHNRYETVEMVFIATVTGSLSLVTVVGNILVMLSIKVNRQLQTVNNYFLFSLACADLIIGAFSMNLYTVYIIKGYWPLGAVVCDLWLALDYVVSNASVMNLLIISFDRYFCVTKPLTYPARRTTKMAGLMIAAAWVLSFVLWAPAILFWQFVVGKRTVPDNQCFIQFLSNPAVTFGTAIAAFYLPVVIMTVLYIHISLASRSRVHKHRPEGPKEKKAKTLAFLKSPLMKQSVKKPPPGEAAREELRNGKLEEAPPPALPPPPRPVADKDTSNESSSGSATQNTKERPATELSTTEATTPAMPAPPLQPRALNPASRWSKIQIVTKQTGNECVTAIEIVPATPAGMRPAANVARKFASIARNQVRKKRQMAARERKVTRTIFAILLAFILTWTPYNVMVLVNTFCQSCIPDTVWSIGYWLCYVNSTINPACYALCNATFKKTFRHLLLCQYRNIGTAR

[16] = target: Muscarinic acetylcholine receptor M4 (Homo sapiens) (UniProt P08173); assay: Inhibition of binding of [3H]quinuclidinyl benzilate to Muscarinic acetylcholine receptor M4 in membranes of transfected CHO cells
[17] = target: T3, Muscarinic acetylcholine receptor M3; assay: Inhibitory activity against stimulation of [3H]inositol monophosphate accumulation in [3H]inositol-labelled CHO transfected cells mediated by Muscarinic acetylcholine receptor M3
Target sequence in this assay (P20309 whole entry, looked up): as the sequence (P20309 whole entry, looked up) above

[18] = target: T3, Muscarinic acetylcholine receptor M3; assay: Percentage inhibition of binding of [3H]quinuclidinyl benzilate to muscarinic receptors in membranes of CHO cells transfected with Muscarinic acetylcholine receptor M3
Target sequence in this assay (P20309 whole entry, looked up): as above

[19] = target: T8, Muscarinic acetylcholine receptor M1 (Homo sapiens) (UniProt P11229); assay: as §2; format: cell membranes; conditions: concentration not given here; how it was run: as §3
T8 sequence (whole entry): T2 sequence (whole entry) with V5A, S254T, S309P, K320R, G337A, V413I

[20] = target: T4, Muscarinic acetylcholine receptor M1; assay: Affinity versus [3H]quinuclidinyl benzilate (antagonist) binding to Muscarinic acetylcholine receptor M1 in Rat Cerebral Cortical Membranes,
How it was run: (§6)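 Rat cerebral cortex membranes were homogenised in 50 mM Tris-HCl pH 7.4 and diluted in HEPES binding buffer. They were incubated with 0.2 nM [3H]quinuclidinyl benzilate in 20 mM HEPES pH 7.4 with 10 mM MgCl2 and 100 mM NaCl for 30 min at 37 °C, in triplicate. Nonspecific binding used 1 µM atropine. Filtration was followed by scintillation counting.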

[21] = target: T4, Muscarinic acetylcholine receptor M1; assay: Inhibition of binding of [3H]quinuclidinyl benzilate to Muscarinic acetylcholine receptor M1 in rat cerebral cortical membranes; format: cell membranes, Membrane; how it was run: as §6
[22] = target: T4, Muscarinic acetylcholine receptor M1; assay: The compound was evaluated for inhibition of binding of [3H]quinuclidinyl benzilate to Muscarinic acetylcholine receptor M1 in Rat Cerebral Cortical Membranes; how it was run: as §6
[23] = target: T3, Muscarinic acetylcholine receptor M3; assay: Inhibition of binding of [3H]quinuclidinyl benzilate to muscarinic receptors in membranes of CHO cells transfected with Muscarinic acetylcholine receptor M3; format: cell membranes
Target sequence in this assay (P20309 whole entry): as the sequence (P20309 whole entry, looked up) above

[24] = target: T9, Muscarinic acetylcholine receptor M2 (Homo sapiens, UniProt P08172); assay: as §5; format: cell membranes
T9 sequence (P08172 whole entry): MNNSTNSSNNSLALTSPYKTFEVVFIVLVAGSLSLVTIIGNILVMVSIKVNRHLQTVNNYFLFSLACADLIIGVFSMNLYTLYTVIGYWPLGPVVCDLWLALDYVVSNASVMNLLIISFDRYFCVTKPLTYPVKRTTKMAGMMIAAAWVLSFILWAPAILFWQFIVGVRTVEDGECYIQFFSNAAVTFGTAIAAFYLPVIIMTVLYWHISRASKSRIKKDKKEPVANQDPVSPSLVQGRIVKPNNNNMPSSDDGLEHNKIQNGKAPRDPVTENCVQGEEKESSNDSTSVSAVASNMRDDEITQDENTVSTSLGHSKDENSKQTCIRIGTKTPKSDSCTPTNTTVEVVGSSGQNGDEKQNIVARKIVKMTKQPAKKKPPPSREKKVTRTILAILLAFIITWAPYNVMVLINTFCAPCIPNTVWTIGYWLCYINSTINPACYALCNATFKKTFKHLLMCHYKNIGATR

[25] = target: T10, Muscarinic acetylcholine receptor M4 (Homo sapiens, UniProt P08173); assay: as §4; format: cell membranes
T10 sequence (P08173 whole entry): T7 sequence (whole entry)

[26] = target: T2, Muscarinic acetylcholine receptor M1 (Rattus norvegicus); conditions: Membrane; 30 uM

Compound: COC(=O)C1=CCCN(C)C1 [ARECOLINE]
- Ki [1]: 0.27 µM
- Ki [2]: 0.27 µM

Compound: COC(=O)[C@H]1CC2NC1CC[C@@H]2O (some centres undefined)
- inhibition [3]: 2%
- inhibition [4]: 0%
- Ki [5]: 18 µM
- inhibition [6]: 33%
- inhibition [7]: 2%
- Ki [2]: 4 µM
- Ki [8]: 12 µM
- inhibition [9]: 33%
- Ki [10]: 4 µM
- Ki [11]: 18 µM
- inhibition [12]: 0%
- Ki [13]: 12 µM

Compound: C[C@@H]1O[C@H](C[N+](C)(C)C)C[C@H]1O [MUSCARINE]
- inhibition [4]: 28%
- IC50 [14]: 0.47 µM
- Ki [15]: 1.4 µM
- Ki [16]: 1.4 µM
- EC50 [17]: 0.13 µM
- inhibition [18]: 28%

Compound: CC(=O)OC1CC2CCCC1N2C (centres undefined)
- inhibition [19]: 48%
- Ki [5]: 2.6 µM
- Ki [20]: 280 µM
- Ki [21]: 280 µM
- Ki [22]: 280 µM
- Ki [23]: 15 µM
- Ki [24]: 2.7 µM
- Ki [16]: 8.3 µM
- Ki [25]: 8.3 µM
- Ki [2]: 1.5 µM
- inhibition [26]: 48%
- Ki [10]: 1.5 µM
- Ki [11]: 2.6 µM
- Ki [13]: 2.7 µM
